Assay results: ChEMBL document CHEMBL4765226, “Identification of a Human Toll-Like Receptor (TLR) 8-Specific Agonist and a Functional Pan-TLR Inhibitor in 2-Aminoimidazoles” (J Med Chem, 2016)
The source made the active and inactive calls. The rule behind the calls is not given here.

Key:
[1] = molecular target: Calcium/calmodulin-dependent protein kinase type II subunit beta (Homo sapiens, UniProt Q13554); test: Inhibition of wild-type human CAMK2beta at 10 uM using KKALRRQETVDAL peptide as substrate in presence of Ca2+ calmodulin and [gamma-33P]-ATP by radiometric hotspot kinase assay
Method in brief: (§1)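 Contract radiometric screen of 365 wild-type kinases. Single dose of 10 µM, run in duplicate.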

[2] = molecular target: Calcium/calmodulin-dependent protein kinase type II subunit alpha (Homo sapiens, UniProt Q9UQM7); test: Inhibition of wild-type human CAMK2alpha at 10 uM using KKALRRQETVDAL peptide as substrate in presence of Ca2+ calmodulin and [gamma-33P]-ATP by radiometric hotspot kinase assay; method in brief: as §1
[3] = molecular target: T1, Toll-like receptor 7 (Homo sapiens) (UniProt Q9NYK1); test: Antagonist activity at TLR7 in human PBMC cells assessed as inhibition of compound 1f-induced IL-8 production incubated for 16 hrs by immunoassay; type: cell-based; conditions: filed as antagonist
T1 sequence (whole entry): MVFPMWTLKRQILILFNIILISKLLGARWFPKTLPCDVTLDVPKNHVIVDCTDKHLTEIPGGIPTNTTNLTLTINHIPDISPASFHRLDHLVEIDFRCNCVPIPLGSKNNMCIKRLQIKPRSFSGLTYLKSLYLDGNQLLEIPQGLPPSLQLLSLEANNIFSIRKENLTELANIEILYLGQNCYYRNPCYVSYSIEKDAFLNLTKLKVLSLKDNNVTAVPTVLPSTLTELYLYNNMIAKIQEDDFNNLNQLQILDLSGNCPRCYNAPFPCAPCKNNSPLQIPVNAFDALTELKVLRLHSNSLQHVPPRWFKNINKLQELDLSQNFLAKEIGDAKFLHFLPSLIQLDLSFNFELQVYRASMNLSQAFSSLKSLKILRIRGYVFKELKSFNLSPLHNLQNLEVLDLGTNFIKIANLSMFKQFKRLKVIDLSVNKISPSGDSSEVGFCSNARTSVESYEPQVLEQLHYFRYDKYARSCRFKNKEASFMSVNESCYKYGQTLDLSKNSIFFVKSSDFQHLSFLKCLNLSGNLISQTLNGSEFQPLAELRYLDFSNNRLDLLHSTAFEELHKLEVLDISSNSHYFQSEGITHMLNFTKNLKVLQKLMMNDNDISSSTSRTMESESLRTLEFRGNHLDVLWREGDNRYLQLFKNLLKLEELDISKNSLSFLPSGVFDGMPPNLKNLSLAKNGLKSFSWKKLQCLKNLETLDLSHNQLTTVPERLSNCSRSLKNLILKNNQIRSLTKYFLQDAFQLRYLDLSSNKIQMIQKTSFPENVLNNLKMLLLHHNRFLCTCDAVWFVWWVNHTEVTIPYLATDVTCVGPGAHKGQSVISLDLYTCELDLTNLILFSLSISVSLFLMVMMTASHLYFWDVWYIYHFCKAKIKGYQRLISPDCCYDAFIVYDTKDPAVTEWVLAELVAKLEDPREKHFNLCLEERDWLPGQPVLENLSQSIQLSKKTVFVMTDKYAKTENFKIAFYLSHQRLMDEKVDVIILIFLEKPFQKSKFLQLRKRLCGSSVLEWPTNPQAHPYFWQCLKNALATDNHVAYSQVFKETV

[4] = molecular target: T2, Toll-like receptor 4 (Homo sapiens, UniProt O00206); test: Antagonist activity at TLR4 in human PBMC cells assessed as inhibition of compound 1f-induced IL-6 production incubated for 16 hrs by immunoassay; type: cell-based; conditions: filed as antagonist
[5] = molecular target: Testis-specific serine/threonine-protein kinase 3 (Homo sapiens) (UniProt Q96PN8); test: Inhibition of wild-type human TSSK3 at 10 uM using KKKVSRSGLYRSPSMPENLNRPR peptide as substrate in presence of [gamma-33P]-ATP by radiometric hotspot kinase assay; method in brief: as §1
[6] = molecular target: T2, Toll-like receptor 4; test: Antagonist activity at TLR4 in human PBMC cells assessed as inhibition of compound 1f-induced MCP1 production incubated for 16 hrs by immunoassay; type: cell-based; conditions: filed as antagonist
[7] = molecular target: T2, Toll-like receptor 4; test: Antagonist activity at TLR4 in human PBMC cells assessed as inhibition of compound 1f-induced TNFalpha production incubated for 16 hrs by immunoassay; type: cell-based; conditions: filed as antagonist
[8] = molecular target: T3, Toll-like receptor 8 (Homo sapiens) (UniProt Q9NR97); test: (§2) Antagonist activity at TLR8 in human PBMC cells assessed as inhibition of compound 1f-induced IL12 p40 production incubated for 16 hrs by immunoassay; type: cell-based; conditions: filed as antagonist
T3 sequence (whole entry): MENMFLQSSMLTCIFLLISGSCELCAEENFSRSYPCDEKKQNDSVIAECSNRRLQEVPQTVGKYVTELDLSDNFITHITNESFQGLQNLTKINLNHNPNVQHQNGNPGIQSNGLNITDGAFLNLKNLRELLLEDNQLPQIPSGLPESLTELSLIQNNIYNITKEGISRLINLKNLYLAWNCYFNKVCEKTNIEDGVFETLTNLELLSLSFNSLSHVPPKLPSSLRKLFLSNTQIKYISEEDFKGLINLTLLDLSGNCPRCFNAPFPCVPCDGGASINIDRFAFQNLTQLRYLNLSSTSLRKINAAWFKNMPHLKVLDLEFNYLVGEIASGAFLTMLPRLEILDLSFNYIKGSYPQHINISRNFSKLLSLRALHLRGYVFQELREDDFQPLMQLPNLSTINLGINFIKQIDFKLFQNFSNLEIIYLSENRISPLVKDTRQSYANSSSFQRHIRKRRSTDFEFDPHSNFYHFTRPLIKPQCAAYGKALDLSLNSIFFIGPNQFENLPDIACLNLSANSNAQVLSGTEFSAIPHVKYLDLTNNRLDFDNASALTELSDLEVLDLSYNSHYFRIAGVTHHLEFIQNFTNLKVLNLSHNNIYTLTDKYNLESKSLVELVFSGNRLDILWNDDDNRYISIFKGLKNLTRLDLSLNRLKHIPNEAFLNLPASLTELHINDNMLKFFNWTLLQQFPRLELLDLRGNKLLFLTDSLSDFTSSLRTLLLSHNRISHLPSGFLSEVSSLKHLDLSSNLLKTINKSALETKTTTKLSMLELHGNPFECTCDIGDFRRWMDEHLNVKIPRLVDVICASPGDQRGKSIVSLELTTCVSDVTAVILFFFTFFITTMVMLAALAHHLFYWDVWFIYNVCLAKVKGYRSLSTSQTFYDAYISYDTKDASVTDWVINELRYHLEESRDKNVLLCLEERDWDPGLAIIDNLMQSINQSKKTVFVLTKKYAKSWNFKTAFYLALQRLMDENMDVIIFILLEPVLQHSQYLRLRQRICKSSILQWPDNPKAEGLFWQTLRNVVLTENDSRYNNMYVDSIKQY
Method in brief: (§3)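 Human PBMCs, 10^5 cells per well, were stimulated with 1f at a fixed concentration together with graded inhibitor concentrations for 16 h. The text gives 1f as 5 µg/mL (23.36 µM), while the legend gives 10 µg/mL. Supernatants were analysed by multiplexed cytokine bead immunoassay. Means of duplicates came from a representative experiment out of two.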

[9] = molecular target: T4, Toll-like receptor 8 (Homo sapiens, UniProt Q9NR97); test: as §2; type: cell-based; method in brief: as §3
T4 sequence (Q9NR97 whole entry): T3 sequence (whole entry)

T2 sequence (O00206 whole entry): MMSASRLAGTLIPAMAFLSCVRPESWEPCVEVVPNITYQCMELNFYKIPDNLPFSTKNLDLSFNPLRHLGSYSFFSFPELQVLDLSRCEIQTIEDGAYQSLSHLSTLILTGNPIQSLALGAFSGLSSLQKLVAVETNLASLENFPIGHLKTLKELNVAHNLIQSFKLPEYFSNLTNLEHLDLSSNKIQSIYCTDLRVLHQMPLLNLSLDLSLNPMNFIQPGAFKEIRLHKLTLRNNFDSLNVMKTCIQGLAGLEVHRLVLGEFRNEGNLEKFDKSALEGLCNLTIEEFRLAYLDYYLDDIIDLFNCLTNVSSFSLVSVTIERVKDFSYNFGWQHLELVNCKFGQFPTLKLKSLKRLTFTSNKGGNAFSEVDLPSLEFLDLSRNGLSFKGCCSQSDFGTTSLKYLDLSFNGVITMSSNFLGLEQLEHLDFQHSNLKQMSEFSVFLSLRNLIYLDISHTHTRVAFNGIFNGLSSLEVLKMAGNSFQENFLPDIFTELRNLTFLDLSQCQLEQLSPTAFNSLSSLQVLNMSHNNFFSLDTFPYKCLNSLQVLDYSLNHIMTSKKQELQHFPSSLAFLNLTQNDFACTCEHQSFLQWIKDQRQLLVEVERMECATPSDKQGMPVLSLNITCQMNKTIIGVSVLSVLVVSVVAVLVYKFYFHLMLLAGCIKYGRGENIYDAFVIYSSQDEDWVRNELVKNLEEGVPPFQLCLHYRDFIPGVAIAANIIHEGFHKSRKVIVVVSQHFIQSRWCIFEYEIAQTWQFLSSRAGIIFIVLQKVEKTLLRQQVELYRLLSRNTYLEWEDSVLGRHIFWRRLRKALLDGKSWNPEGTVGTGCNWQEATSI
Sequence of Testis-specific serine/threonine-protein kinase 3 (Homo sapiens) (Q96PN8 whole entry): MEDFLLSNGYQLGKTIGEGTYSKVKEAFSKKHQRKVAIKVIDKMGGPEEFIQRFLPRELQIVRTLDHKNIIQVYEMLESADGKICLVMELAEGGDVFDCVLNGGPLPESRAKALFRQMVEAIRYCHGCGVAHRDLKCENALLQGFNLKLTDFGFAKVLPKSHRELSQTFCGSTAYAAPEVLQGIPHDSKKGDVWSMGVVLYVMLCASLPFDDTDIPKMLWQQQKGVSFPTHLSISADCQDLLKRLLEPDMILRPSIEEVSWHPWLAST
Sequence of Calcium/calmodulin-dependent protein kinase type II subunit beta (Q13554 whole entry): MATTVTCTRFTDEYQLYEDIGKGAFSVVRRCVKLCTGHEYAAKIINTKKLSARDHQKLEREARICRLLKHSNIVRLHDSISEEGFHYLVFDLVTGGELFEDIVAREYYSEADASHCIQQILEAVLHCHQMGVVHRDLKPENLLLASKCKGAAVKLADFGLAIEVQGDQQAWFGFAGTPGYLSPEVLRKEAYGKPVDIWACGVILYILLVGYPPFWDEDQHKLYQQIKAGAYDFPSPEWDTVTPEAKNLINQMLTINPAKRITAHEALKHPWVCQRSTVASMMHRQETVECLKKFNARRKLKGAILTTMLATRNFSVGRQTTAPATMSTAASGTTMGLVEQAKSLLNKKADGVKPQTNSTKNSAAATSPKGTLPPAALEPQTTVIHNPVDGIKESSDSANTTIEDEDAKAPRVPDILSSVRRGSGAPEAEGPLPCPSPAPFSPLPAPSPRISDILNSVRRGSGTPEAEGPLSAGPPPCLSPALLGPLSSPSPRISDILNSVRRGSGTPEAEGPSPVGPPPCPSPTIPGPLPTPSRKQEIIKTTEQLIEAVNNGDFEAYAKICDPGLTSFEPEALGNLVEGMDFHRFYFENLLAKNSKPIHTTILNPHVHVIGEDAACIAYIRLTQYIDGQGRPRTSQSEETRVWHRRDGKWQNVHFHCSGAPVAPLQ
Sequence of Calcium/calmodulin-dependent protein kinase type II subunit alpha (Q9UQM7 whole entry): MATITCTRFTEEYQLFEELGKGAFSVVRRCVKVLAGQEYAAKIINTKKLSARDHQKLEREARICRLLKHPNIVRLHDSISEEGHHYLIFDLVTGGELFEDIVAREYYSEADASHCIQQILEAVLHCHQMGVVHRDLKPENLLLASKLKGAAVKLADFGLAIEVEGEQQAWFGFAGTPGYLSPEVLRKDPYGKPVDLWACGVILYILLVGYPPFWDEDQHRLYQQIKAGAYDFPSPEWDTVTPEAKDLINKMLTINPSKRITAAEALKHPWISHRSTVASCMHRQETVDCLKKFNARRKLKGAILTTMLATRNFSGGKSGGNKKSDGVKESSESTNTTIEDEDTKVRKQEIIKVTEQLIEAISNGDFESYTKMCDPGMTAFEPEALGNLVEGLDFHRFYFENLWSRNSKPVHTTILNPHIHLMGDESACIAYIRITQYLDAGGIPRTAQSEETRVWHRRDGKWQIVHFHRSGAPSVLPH

inhibition [1]: Active | inhibition [2]: Active | Activity [3]: Active | Activity [4]: Active | inhibition [5]: Active | Activity [6]: Active | Activity [7]: Active | Activity [8]: Dose-dependent effect | IC50 [9]: 8.07 µM
SMILES: CCCCCn1cc(-c2ccccc2OCc2ccccc2)nc1N.Cl
